Reference: ChEMBL document CHEMBL5653624 (Biochem Pharmacol, 2016)
Calls of active or inactive are those of the source. No cut-off for these calls is given here.

Tests used:
[1] = molecular target: T1, Histone deacetylase 3 (Mus musculus) (UniProt O88895); experiment: Inhibition of HDAC3 in mouse RAW264.7 cells assessed as effect on LPS/IFNgamma-induced NF-kappaB p65 nuclear translocation preincubated for 20 hrs followed by LPS/IFNgamma stimulation and measured after 1 hr by immunofluorescence microscopy; assay type: cell-based
T1 sequence (whole entry): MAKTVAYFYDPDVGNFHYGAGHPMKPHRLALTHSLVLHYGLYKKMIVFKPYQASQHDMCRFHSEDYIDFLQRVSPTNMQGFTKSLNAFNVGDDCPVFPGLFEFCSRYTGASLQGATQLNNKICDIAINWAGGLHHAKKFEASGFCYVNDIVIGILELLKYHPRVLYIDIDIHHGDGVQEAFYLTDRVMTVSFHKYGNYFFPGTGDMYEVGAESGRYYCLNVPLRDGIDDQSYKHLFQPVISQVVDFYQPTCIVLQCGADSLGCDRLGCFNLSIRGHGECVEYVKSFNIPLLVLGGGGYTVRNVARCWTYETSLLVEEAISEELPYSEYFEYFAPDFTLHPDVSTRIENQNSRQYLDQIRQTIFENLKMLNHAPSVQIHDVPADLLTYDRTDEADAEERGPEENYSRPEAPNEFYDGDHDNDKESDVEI
Summary of the method: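 RAW 264.7 seeded at 20,000 cells/cm2, 1 μM inhibitor 20 h then 1 h LPS/IFNγ; fixed 4% formaldehyde, permeabilized 0.25% Triton X-100, blocked 5% BSA; rabbit anti-p65 (1:250, 2 h 4 °C) with AlexaFluor488 secondary, Hoechst nuclei; confocal imaging at identical settings; 3 independent experiments.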

RAW264.7 [2] = experiment: Antiinflammatory activity in mouse RAW264.7 cells assessed as effect on LPS/IFNgamma-induced TNFalpha gene expression at 1 uM preincubated for 20 hrs followed by LPS/IFNgamma stimulation and measured after 4 hrs by RT-qPCR analysis; assay type: functional, cell-based; details: time 24.0 hrs
Summary of the method: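 RAW 264.7 macrophages in DMEM/10% FBS received 1 μM RGFP966 for 20 h, with LPS/IFNγ for the last 4 h. Washed with cold DPBS, total RNA isolated, integrity checked by 28S/18S. RT-qPCR by comparative Ct (2−ΔΔCt), fold change versus LPS/IFNγ control. Mean ± SD of 3–5 independent experiments.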

RAW264.7 [3] = experiment: Antiinflammatory activity in LPS/IFNgamma-stimulated mouse RAW264.7 cells assessed as effect on IkappaBalpha expression preincubated for 20 hrs followed by LPS/IFNgamma stimulation and measured after 4 hrs by Western blot analysis; assay type: functional, cell-based; details: time 24.0 hrs
[4] = molecular target: T1, Histone deacetylase 3 (Mus musculus); experiment: Inhibition of HDAC3 in mouse RAW264.7 cells assessed as effect on histone H4 acetylation measured after 20 hrs by Western blot analysis; assay type: cell-based
Summary of the method: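 Histones extracted from RAW 264.7 cells after 20 h inhibitor treatment, protein quantified by micro BCA (BSA standard), and H3 and H4 acetylation assessed by Western blot versus vehicle-treated cells.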

Lung [5] = experiment: Antiinflammatory activity in C57bl/6 mouse precision-cut lung slices assessed as effect on LPS/IFNgamma-induced HDAC2 gene expression at 1 to 10 uM preincubated for 20 hrs followed by LPS/IFNgamma stimulation and measured after 4 hrs by RT-qPCR analysis; assay type: functional, tissue-based; details: dose 1-10 µM, time 24.0 hrs
RAW264.7 [6] = experiment: Antiinflammatory activity in LPS/IFNgamma-stimulated mouse RAW264.7 cells assessed as effect on HDAC2 mRNA expression preincubated for 20 hrs followed by LPS/IFNgamma stimulation and measured after 4 hrs by RT-qPCR analysis; assay type: functional, cell-based; details: time 24.0 hrs
[7] = molecular target: T1, Histone deacetylase 3 (Mus musculus); experiment: Inhibition of HDAC3 in mouse RAW264.7 cells assessed as effect on histone H4 peptide (GKGGKGLGKGGAKR) acetylation measured after 20 hrs by LC-MS/MS analysis; assay type: cell-based
Summary of the method: (§1)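 Histones from RAW 264.7 (20 h treatment) run on 15% SDS-PAGE (7 μg), Coomassie-stained H3/H4 bands excised, destained, and chemically acetylated with acetic anhydride-d6 in 1 M ammonium bicarbonate; endogenous lysine acetylation ratio derived by mass spectrometry from deuterated versus non-deuterated acetyl mass difference.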

[8] = molecular target: T1, Histone deacetylase 3 (Mus musculus); experiment: Inhibition of HDAC3 in mouse RAW264.7 cells assessed as effect on histone H3 peptide (KQLATKAAR) acetylation measured after 20 hrs by LC-MS/MS analysis; assay type: cell-based; summary of the method: as §1
HASMC = experiment: Cytotoxicity against HASMC cells assessed as reduction in cell viability at 2 uM measured after 20 hrs by MTS assay; assay type: toxicity, cell-based; details: human
Summary of the method: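 MTS viability assay. RAW 264.7 cells seeded at 25,000 cells/cm2; HBE and hASM cells at 70% confluency and serum-starved for 24 h. Exposure for 20 h with LPS/IFNγ stimulation. MTS reagent added for 1 h at 37 °C in the dark, absorbance read at 490 nm. LPS/IFNγ-stimulated cells without inhibitor set at 100%.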

Lung [9] = experiment: Antiinflammatory activity in C57bl/6 mouse precision-cut lung slices assessed as upregulation of LPS/IFNgamma-induced Fizz1 gene expression at 1 to 10 uM preincubated for 20 hrs followed by LPS/IFNgamma stimulation and measured after 4 hrs by RT-qPCR analysis; assay type: functional, tissue-based; details: dose 1-10 µM, time 24.0 hrs
Summary of the method: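 PCLS, 250 μm thick, cut from agarose-filled lungs of male C57bl/6 mice (24–28 g, 8–10 weeks). Three slices per well at 37 °C, 5% CO2. Slices received RGFP966 at 1 and 10 μM final for 20 h, with 10 ng/ml LPS and 10 ng/ml IFNγ stimulation. RNA isolated; RT-qPCR fold change versus LPS/IFNγ control by 2−ΔΔCt. Mean ± SD, n = 3–5.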

[10] = molecular target: Histone deacetylase 1 (Mus musculus) (UniProt O09106); experiment: Effect on HDAC1 nuclear localization in LPS/IFNgamma-stimulated mouse RAW264.7 cells preincubated for 20 hrs followed by LPS/IFNgamma stimulation and measured after 1 hr by Hoechst staining based confocal laser scanning microscopy; assay type: cell-based
Sequence of Histone deacetylase 1 (Mus musculus) (O09106 whole entry): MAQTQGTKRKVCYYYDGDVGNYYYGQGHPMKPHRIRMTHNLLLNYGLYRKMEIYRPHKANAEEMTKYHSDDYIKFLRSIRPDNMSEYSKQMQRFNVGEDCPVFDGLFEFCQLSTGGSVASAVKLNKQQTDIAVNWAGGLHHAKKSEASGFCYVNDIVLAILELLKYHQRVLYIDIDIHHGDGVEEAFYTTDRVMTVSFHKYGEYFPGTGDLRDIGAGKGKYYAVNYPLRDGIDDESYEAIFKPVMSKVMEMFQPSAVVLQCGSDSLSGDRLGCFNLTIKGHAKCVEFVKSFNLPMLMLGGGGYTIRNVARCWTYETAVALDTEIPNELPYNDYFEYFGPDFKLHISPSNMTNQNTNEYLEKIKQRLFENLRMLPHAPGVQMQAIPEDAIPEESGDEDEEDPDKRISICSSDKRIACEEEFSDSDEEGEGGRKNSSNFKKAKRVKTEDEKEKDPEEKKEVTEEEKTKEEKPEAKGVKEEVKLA
Summary of the method: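 RAW 264.7 cells at 20,000 cells/cm2 received 1 μM RGFP966 for 20 h, then 1 h LPS/IFNγ. Fixed in 4% formaldehyde, permeabilized with 0.25% Triton X-100, blocked with 5% BSA. Primary antibodies 2 h at 4 °C, AlexaFluor secondaries 1 h, Hoechst nuclear stain. Confocal imaging at 630×; 4 independent experiments.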

Lung [11] = experiment: Antiinflammatory activity in C57bl/6 mouse precision-cut lung slices assessed as effect on LPS/IFNgamma-induced HDAC1 expression at 1 to 10 uM preincubated for 20 hrs followed by LPS/IFNgamma stimulation and measured after 4 hrs by Western blot analysis; assay type: functional, tissue-based; details: dose 1-10 µM, time 24.0 hrs
HBE = experiment: Antiinflammatory activity in HBE cells assessed as effect on LPS/IFNgamma-induced TNFalpha gene expression at 2 uM […] by RT-qPCR analysis; assay type: functional, cell-based; details: Homo sapiens
Summary of the method: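 HBE cells (passage 73–103) or immortalized hASM cells (2–3 donors, passage 27–35), serum-starved. Then 2 μM RGFP966 for 20 h, with LPS/IFNγ for the last 4 h. Total RNA isolated; RT-qPCR by 2−ΔΔCt, fold change versus LPS/IFNγ control. Mean ± SD of 3–5 independent experiments.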

inhibition [1]: inactive
inhibition [4]: inactive
inhibition [7]: inactive
inhibition [8]: inactive
Activity [10]: inactive
SMILES: Nc1cc(F)ccc1NC(=O)/C=C/c1cnn(C/C=C/c2ccccc2)c1
Activity (RAW264.7 [2]): inactive
Activity (RAW264.7 [3]): inactive
Activity (Lung [5]): inactive
Activity (RAW264.7 [6]): inactive
Activity (HASMC): Non-Toxic
Activity (Lung [9]): Active
Activity (Lung [11]): inactive
Activity (HBE): inactive
